Experimental data from ChEMBL document CHEMBL1145793, “Discovery and structure-activity relationships of novel piperidine inhibitors of farnesyltransferase” (J Med Chem, 2003).

biological target: Protein farnesyltransferase (Bos taurus, UniProt P29702+P49355); assay: Inhibition of bovine brain farnesyltransferase (FTase) farnesylation of viral K-Ras
Method in brief: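 Partially purified bovine brain farnesyltransferase, used as a crude dialysate. Substrates were viral K-Ras protein and [3H]farnesyl pyrophosphate. It was calculated by comparing untreated enzyme activity with activity at known inhibitor concentrations.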

IC50 [nM] | Compound
410 | Cc1cccc(C2CC(=O)N(Cc3cccnc3)[C@H](c3ccc(O)cc3)[C@H]2[N+](=O)[O-])c1 (stereo not given in full)
97 | Nc1cc([C@@H]2[C@@H]([N+](=O)[O-])C(c3ccccc3Br)CC(=O)N2Cc2cccnc2)ccc1O (stereo not given in full)
> 1200 | O=C1CC(c2ccccc2Br)[C@H]([N+](=O)[O-])[C@@H](c2ccc(O)c(CO)c2)N1Cc1cccnc1 (stereo not given in full)
13 | O=[N+]([O-])[C@H]1C(c2ccccc2Br)C=CN(Cc2cccnc2)[C@@H]1c1ccc(O)c(O)c1 (stereo not given in full)
46 | O=C1CC(c2ccccc2Br)[C@H]([N+](=O)[O-])[C@@H](c2ccc(O)c(O)c2)N1Cc1cccnc1 (mixture of isomers)
140 | O=C1CC(c2ccccc2Br)[C@H]([N+](=O)[O-])[C@@H](c2ccc(O)cc2)N1Cc1cccnc1 (mixture of isomers)
30 | O=C1CC(c2ccccc2Br)[C@H]([N+](=O)[O-])[C@@H](c2ccc(O)c(O)c2)N1Cc1cccnc1 (single isomer, unassigned; (+))
5.8 | O=[N+]([O-])[C@H]1C(c2ccccc2Br)CCN(Cc2cccnc2)[C@@H]1c1ccc(O)cc1 (single isomer, unassigned; (+))
75 | O=C1CC(c2ccccc2Br)[C@H]([N+](=O)[O-])[C@@H](c2ccc(O)cc2)N1Cc1cccnc1 (single isomer, unassigned; (+))
> 310 | O=[N+]([O-])[C@H]1C(c2ccccc2Br)CCN(Cc2cccnc2)[C@@H]1c1ccc(O)cc1 (single isomer, unassigned; (-))
950 | O=C1CC(c2ccccc2Br)[C@H]([N+](=O)[O-])[C@@H](c2ccc(O)cc2)N1Cc1cccnc1 (single isomer, unassigned; (-))
> 310 | O=[N+]([O-])[C@H]1C(c2ccccc2Br)CCN(Cc2cccnc2)[C@@H]1c1ccc(O)c(O)c1 (stereo in doubt; 8-(-))

Continued, compound first:

Compound | IC50 [nM]
O=C1CC(c2ccc(Br)cc2)[C@H]([N+](=O)[O-])[C@@H](c2ccc(O)cc2)N1Cc1cccnc1 (stereo not given in full) | > 3700
O=C1CC(c2cccc(Br)c2)[C@H]([N+](=O)[O-])[C@@H](c2ccc(O)cc2)N1Cc1ccncc1 (stereo not given in full) | > 3700
COc1ccc([C@@H]2[C@@H]([N+](=O)[O-])C(c3ccccc3Br)CC(=O)N2Cc2cccnc2)cc1 (stereo not given in full) | > 1200
N[C@H]1C(c2cccc(Br)c2)CC(=O)N(Cc2cccnc2)[C@@H]1c1ccc(O)cc1 (stereo not given in full) | > 3700
O=C1CC(c2cccc(Cl)c2)[C@H]([N+](=O)[O-])[C@@H](c2ccc(O)cc2)N1Cc1cccnc1 (stereo not given in full) | 320
O=C1CC(c2cccc(Br)c2)[C@H](NO)[C@@H](c2ccc(O)cc2)N1Cc1cccnc1 (stereo not given in full) | > 3700
O=C1CC(c2cccc(Br)c2)[C@H]([N+](=O)[O-])[C@@H](c2ccc(O)cc2)N1Cc1ccc[n+]([O-])c1 (stereo not given in full) | > 3700
O=[N+]([O-])[C@H]1C(c2ccccc2Br)CCN(Cc2cccnc2)[C@@H]1c1ccc(O)cc1 (mixture of isomers) | 8.2
O=[N+]([O-])[C@H]1C(c2ccccc2Br)CCN(Cc2cccnc2)[C@@H]1c1ccc(O)c(O)c1 (mixture of isomers) | 3.7
O=[N+]([O-])[C@H]1C(c2ccccc2Br)CCN(Cc2cccnc2)[C@@H]1c1ccc(O)c(O)c1 (single isomer, unassigned; (+)) | 1.9
O=C1CC(c2ccccc2Br)[C@H]([N+](=O)[O-])[C@@H](c2ccc(O)c(O)c2)N1Cc1cccnc1 (single isomer, unassigned; (-)) | 1200
O=C1CC(c2cccc(Br)c2)[C@H]([N+](=O)[O-])[C@@H](c2ccc(O)cc2)N1Cc1cccnc1 (stereo in doubt) | 420
O=C1CC(c2cccc(Br)c2)[C@H]([N+](=O)[O-])[C@@H](c2ccc(O)cc2)N1Cc1cccnc1 (stereo in doubt; 1) | 350
